Consider six molecules from ChEMBL document CHEMBL3774372, “Design, physico-chemical properties and biological evaluation of some new N-[(phenoxy)alkyl]- and N-{2-[2-(phenoxy)ethoxy]ethyl}aminoalkanols as anticonvulsant agents” (Bioorg Med Chem, 2016).

Structures are written as SMILES.

Assay [1] is described as follows: Displacement of [35S]dATPalpha S from rat cerebral cortex P2Y receptor. It counts as tissue-based. The method in brief:
(§1)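 Radioligand binding on rat cerebral cortex preparations: [35S]TBPS (GABA-gated Cl⁻ channel), [125I]apamin (SKCa), [3H]batrachotoxinin (Na⁺ site 2), [35S]dATPαS (P2Y), [3H]TCP (PCP), [3H]flunitrazepam (central BZD).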
(In a radioligand displacement assay an active substance lowers the binding of a labelled ligand.)

Assay [2] can be described thus: […] from rat cerebral cortex Sodium channel site 2. It counts as tissue-based.
The nature of assay [3]: Displacement of [3H]alpha,beta-MeATP from rat urinary bladder P2X receptor.
A short description of assay [4]: Displacement of [3H]TCP from rat cerebral cortex PCP receptor. In kind it is tissue-based. The method in brief: as §1
Assay [5] in a line: […] from rat cerebral cortex GABA-gated chloride channel. In kind it is tissue-based.
The target of assay [6] is 5-hydroxytryptamine receptor 2C (Homo sapiens, UniProt P28335). The assay can be described thus: Displacement of [3H][…] from human recombinant 5-HT2C receptor expressed in HEK293 cells. It counts as cell-based.
Sequence of 5-hydroxytryptamine receptor 2C (P28335 whole entry): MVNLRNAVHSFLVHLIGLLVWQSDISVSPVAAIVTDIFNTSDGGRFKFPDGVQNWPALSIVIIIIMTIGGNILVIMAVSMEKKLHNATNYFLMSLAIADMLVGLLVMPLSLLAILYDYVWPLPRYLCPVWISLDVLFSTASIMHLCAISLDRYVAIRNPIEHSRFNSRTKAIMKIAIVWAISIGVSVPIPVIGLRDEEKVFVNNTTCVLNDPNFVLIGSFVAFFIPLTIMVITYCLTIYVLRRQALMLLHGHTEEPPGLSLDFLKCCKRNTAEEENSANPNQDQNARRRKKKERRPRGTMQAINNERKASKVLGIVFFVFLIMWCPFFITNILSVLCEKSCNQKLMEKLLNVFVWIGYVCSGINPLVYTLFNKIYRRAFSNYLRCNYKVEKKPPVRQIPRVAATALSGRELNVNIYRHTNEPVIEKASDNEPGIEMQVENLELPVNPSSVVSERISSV

Usually IC50 stands for the point on the concentration scale where inhibition reaches its midpoint. `Nc1ncnc2c1ncn2[C@@H]1O[C@H](COP(O)(=S)OP(=O)(O)OP(=O)(O)O)[C@@H](O)[C@H]1O` (stereo partly specified) displayed a 50% inhibitory concentration (IC50) in assay [1] of 0.029 µM.
Molecule `COc1ccc(C(=O)O[C@H]2CC[C@@]3(C)[C@@H]4CC[C@H]5[C@]6(O)C[C@H](O)[C@@]7(O)[C@@H](CN8C[C@@H](C)CC[C@H]8[C@@]7(C)O)[C@]6(O)C[C@@]53O[C@]24O)cc1OC` [VERATRIDINE] yielded an IC50 in assay [2] of 4 µM.
`Nc1ncnc2c1ncn2[C@@H]1O[C@H](COP(=O)(O)CP(=O)(O)OP(=O)(O)O)[C@@H](O)[C@H]1O` [DIPHOSPHOMETHYLPHOSPHONIC ACID ADENOSYL ESTER]: the IC50 in assay [3] was 0.0019 µM.
On to `C[C@]12N[C@H](Cc3ccccc31)c1ccccc12` [DIZOCILPINE], for which, in assay [4], the IC50 was 0.0046 µM.
For `C=C(C)[C@@H]1[C@H]2OC(=O)[C@@H]1[C@]1(O)C[C@H]3O[C@]34C(=O)O[C@H]2[C@]14C` [PICROTOXININ], the IC50 in assay [5] amounted to 0.077 µM.
For the molecule `COc1cc(OC)c(C(=O)CCCCN2CCC3(CC2)NC(=O)NC3=O)cc1NS(=O)(=O)c1ccc(C(F)(F)F)cc1` [RS-102,221], the IC50 in assay [6] was found to be 0.0015 µM.
